Measurements from ChEMBL document CHEMBL1147890, “Synthesis of the new pseudo-symmetrical tamoxifen derivatives and their anti-tumor activity” (Bioorg Med Chem Lett, 2007).
pIC50: −log10 of the molar value. The source made the active and inactive calls. The rule behind the calls is not given here.

Assays:
HL-60 [1] = assay: Antitumor activity against HL60 cells at 5 uM after 6 hrs by MTT assay; format: functional, Homo sapiens
In short: (§1)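 HL-60 human acute promyelocytic leukemia cells exposed for 0–6 h at final 2.5, 5, 7.5 and 10 µM. Viability read by MTT (mitochondrial succinic dehydrogenase reduces dye to formazan). Growth rate expressed against formazan absorbance at 0 h set to 1.0. SD, n = 5. IC50 taken as median growth-inhibitory concentration at 3 h or 6 h.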

HL-60 [2] = assay: Antitumor activity against HL60 cells at 7.5 uM after 6 hrs by MTT assay; format: functional, Homo sapiens; in short: as §1
HL-60 [3] = assay: Antitumor activity against HL60 cells at 10 uM after 6 hrs by MTT assay; format: functional, Homo sapiens; in short: as §1
HL-60 [4] = assay: Antitumor activity against HL60 cells after 6 hrs by MTT assay; format: functional, cell-based; conditions: Homo sapiens, HL-60, 6 h; in short: as §1
HL-60 [5] = assay: Antitumor activity against HL60 cells at 5 ug/ml after 4 hrs by MTT assay; format: functional, Homo sapiens
In short: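 HL-60 cells given 5 µg/mL. Viability measured by MTT formazan absorbance after 4 h and expressed relative to the 0 h reading.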

HL-60 [6] = assay: Antitumor activity against HL60 cells after 3 hrs by MTT assay; format: functional, cell-based; conditions: Homo sapiens, HL-60, 3 h; in short: as §1
HL-60 [7] = assay: Induction of apoptosis in HL60 cells assessed as DNA fragmentation at 9 uM by agarose gel electrophoresis; format: functional, cell-based; conditions: Homo sapiens
In short: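 Apoptosis versus necrosis judged by oligonucleosomal DNA cleavage on agarose gel electrophoresis. HL-60 cells treated 6 h at 9 µM final. Controls were medium only, tamoxifen, ethanol and actinomycin D.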

Question: Which Activity (HL-60 [1]) does the source give for `CCC(=C(c1ccc(OCCN2CCCC2)cc1)c1ccc(OCCN2CCCC2)cc1)c1ccccc1` here?
Answer: >90%

Question: And the Activity (HL-60 [2])?
Answer: >90%

Question: What about the Activity (HL-60 [3]) of the same molecule?
Answer: >90%

Question: And the pIC50 (HL-60 [4])?
Answer: 5.52

Question: What about the Activity (HL-60 [5]) of the same molecule?
Answer: >90%

Question: And the pIC50 (HL-60 [6])?
Answer: 5.40

Question: And the Activity (HL-60 [7])?
Answer: Active

Question: `CCC(=C(c1ccc(OCCN2CCCCC2)cc1)c1ccc(OCCN2CCCCC2)cc1)c1ccccc1` was tested. Which Activity (HL-60 [2]) did it give?
Answer: >80%

Question: And the Activity (HL-60 [3])?
Answer: >80%

Question: And the pIC50 (HL-60 [4])?
Answer: 5.30

Question: And the Activity (HL-60 [7])?
Answer: Active
